Experimental data reported in ChEMBL document CHEMBL5107950, “Structure-based design of haloperidol analogues as inhibitors of acetyltransferase Eis from Mycobacterium tuberculosis to overcome kanamycin resistance” (RSC Med Chem, 2021).
≈ marks a conversion by molar mass, not a printed value. Calls of active or inactive are those of the source. The rule behind the calls is not given here.

How the values were obtained:
N-acetyltransferase Eis = biological target: T1, N-acetyltransferase Eis (Mycobacterium tuberculosis (strain ATCC 25618 / H37Rv), UniProt P9WFK7); test: Inhibition of Mycobacterium tuberculosis Eis assessed as Eis-mediated kanamycin acetylation preincubated for 10 mins followed by substrate addition and measured for 2 to 5 mins using acetyl-CoA as substrate in presence of kanamycin by UV-Vis spectroscopy analysis
T1 sequence (P9WFK7 whole entry): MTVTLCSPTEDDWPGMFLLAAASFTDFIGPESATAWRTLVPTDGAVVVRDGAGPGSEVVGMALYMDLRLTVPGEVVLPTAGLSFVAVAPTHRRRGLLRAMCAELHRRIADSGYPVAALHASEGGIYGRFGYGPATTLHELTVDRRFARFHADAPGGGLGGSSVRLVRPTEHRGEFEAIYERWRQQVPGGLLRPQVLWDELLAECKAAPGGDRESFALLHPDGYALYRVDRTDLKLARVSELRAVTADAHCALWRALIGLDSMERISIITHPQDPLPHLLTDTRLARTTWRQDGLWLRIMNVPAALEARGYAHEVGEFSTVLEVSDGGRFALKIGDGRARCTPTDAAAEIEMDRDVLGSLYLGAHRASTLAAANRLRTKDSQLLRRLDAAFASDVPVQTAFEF
How it was run: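 Recombinant Eis (1 µM) mixed with KAN (400 µM) in 50 mM Tris-HCl pH 8.0 and preincubated 10 min with 5-fold serially diluted inhibitor (10% DMSO in buffer). Reaction started with AcCoA and DTNB (2 mM each, as added). Absorbance read every 30 s for 20 min. Initial rates (first 2-5 min) fitted to Hill plot for IC50. At least triplicate.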

[1] = system: Mycolicibacterium smegmatis; test: Antibacterial activity against Mycobacterium smegmatis mc2 155 assessed as inhibition of bacterial growth incubated upto 3 weeks hrs by resazurin dye based double-dilution method; format: functional; conditions: mc2 155, 504 h
How it was run: (§1)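 Double-dilution broth MIC. Media: M. smegmatis, Mueller-Hinton; M. abscessus, 7H9 + 0.05% Tween80 + 0.4% glycerol; mc²6230, 7H9 + 0.05% tyloxapol, 0.5% glycerol, 10% OADC, 0.2% casamino acids, 24 µg/mL pantothenate; other mycobacteria, 7H9 + 0.05% Tween80, 0.4% glycerol, 10% ADC. Inoculum from agar set to 0.5 McFarland, then diluted 1:100.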

[2] = system: Mycobacteroides abscessus; test: Antibacterial activity against Mycobacterium abscessus ATCC 19977 assessed as inhibition of bacterial growth incubated upto 3 weeks hrs by resazurin dye based double-dilution method; format: functional; conditions: ATCC 19977, 504 h; how it was run: as §1
[3] = system: Mycobacterium intracellulare; test: Antibacterial activity against Mycobacterium intracellulare ATCC 13950 assessed as inhibition of bacterial growth incubated upto 3 weeks hrs by resazurin dye based double-dilution method; format: functional; conditions: ATCC 13950, 504 h; how it was run: as §1
Mycobacterium avium [4] = test: Antibacterial activity against Mycobacterium avium ATCC 25921 assessed as inhibition of bacterial growth incubated upto 3 weeks hrs by resazurin dye based double-dilution method; format: functional; conditions: ATCC 25921, 504 h; how it was run: as §1
[5] = system: Mycobacterium tuberculosis; test: Antibacterial activity against Mycobacterium tuberculosis H37Ra ATCC NRS22 assessed as inhibition of bacterial growth incubated upto 3 weeks hrs by resazurin dye based double-dilution method; format: functional; conditions: H37Ra ATCC NRS22, 504 h; how it was run: as §1
[6] = system: Mycolicibacterium smegmatis; test: Synergistic antibacterial activity against Mycobacterium smegmatis mc2 155 assessed as fold reduction in MIC value at 8 ug/ml in presence of spectinomycin by checkerboard assay; format: functional; conditions: dose 8 µg/ml
[7] = system: Mycolicibacterium smegmatis; test: Synergistic antibacterial activity against Mycobacterium smegmatis mc2 155 assessed as fold reduction in MIC value at 8 ug/ml in presence of clarithromycin by checkerboard assay; format: functional; conditions: dose 8 µg/ml
[8] = system: Mycolicibacterium smegmatis; test: Synergistic antibacterial activity against Mycobacterium smegmatis mc2 155 assessed as fold reduction in MIC value at 8 ug/ml in presence of clofazimine by checkerboard assay; format: functional, organism-based; conditions: dose 8.0 µg/ml
[9] = system: Mycobacteroides abscessus; test: Synergistic antibacterial activity against Mycobacterium abscessus ATCC 19977 assessed as reduction in bacterial growth presence of spectinomycin by checkerboard assay; format: functional, organism-based
How it was run: (§2)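 Checkerboard in 96-well plates. Antibiotic two-fold serially diluted along columns, haloperidol derivative two-fold along rows. Bacteria prepared as for the MIC determination. MICs alone and in combination used to calculate FICI. At least duplicate independent trials.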

[10] = system: Mycobacteroides abscessus; test: Synergistic antibacterial activity against Mycobacterium abscessus ATCC 19977 in presence of clarithromycin by checkerboard assay; format: functional, organism-based; how it was run: as §2
[11] = system: Mycobacteroides abscessus; test: Synergistic antibacterial activity against Mycobacterium abscessus ATCC 19977 in presence of clofazimine by checkerboard assay; format: functional, organism-based; how it was run: as §2
[12] = system: Mycobacterium intracellulare; test: Antibacterial activity against Mycobacterium intracellulare ATCC 13950 in presence of spectinomycin by checkerboard assay; format: functional, organism-based; how it was run: as §2
[13] = system: Mycobacterium intracellulare; test: Antibacterial activity against Mycobacterium intracellulare ATCC 13950 in presence of clarithromycin by checkerboard assay; format: functional, organism-based; how it was run: as §2
[14] = system: Mycobacterium intracellulare; test: Antibacterial activity against Mycobacterium intracellulare ATCC 13950 in presence of clofazimine by checkerboard assay; format: functional, organism-based; how it was run: as §2
Mycobacterium avium [15] = test: Antibacterial activity against Mycobacterium avium ATCC 25921 in presence of spectinomycin by checkerboard assay; format: functional, organism-based; how it was run: as §2
Mycobacterium avium [16] = test: Antibacterial activity against Mycobacterium avium ATCC 25921 in presence of clarithromycin by checkerboard assay; format: functional, organism-based; how it was run: as §2
Mycobacterium avium [17] = test: Antibacterial activity against Mycobacterium avium ATCC 25921 in presence of clofazimine by checkerboard assay; format: functional, organism-based; how it was run: as §2
[18] = system: Mycobacterium tuberculosis; test: Synergistic antibacterial activity against Mycobacterium tuberculosis H37Ra ATCC NRS22 in presence of spectinomycin by checkerboard assay; format: functional, organism-based; how it was run: as §2
HEK293 = test: Cytotoxicity against human HEK293 cells assessed as reduction in cell viability at 200 uM incubated for 24 hrs by resazurin assay; format: toxicity, cell-based; conditions: hek293, 24 h
How it was run: (§3)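 Resazurin viability assay in DMEM + 10% FBS, 1% penicillin/streptomycin, 37 °C, 5% CO₂. Seeding: HEK-293 and J774A.1 at 1×10^4 cells/mL, A549 at 5×10^3 cells/mL. After 24 h, compounds added (0.78-200 μM, 0.5% DMSO final). Resazurin added 24 h later, read after 6 h. 1% Triton X as positive control. Quadruplicate.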

A549 [19] = test: Cytotoxicity against human A549 cells assessed as reduction in cell viability at 200 uM incubated for 24 hrs by resazurin assay; format: toxicity, cell-based; conditions: a549, 24 h; how it was run: as §3
J774.A1 [20] = test: Cytotoxicity against mouse J774.A1 cells assessed as reduction in cell viability at 50 uM incubated for 24 hrs by resazurin assay; format: toxicity, cell-based; conditions: j774.a1, 24 h; how it was run: as §3
[21] = system: Mycobacterium tuberculosis; test: Potentiation of kanamycin-induced antibacterial activity against Mycobacterium tuberculosis H37Rv assessed as kanamycin MIC incubated for 1 day followed by kanamycin addition for 6 days and by Alamar blue assay; format: functional; conditions: 168 h, time 7 day
How it was run: (§4)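 Mtb in 7H9 + 10% ADC, 0.05% Tween 80, 0.4% glycerol at 37 °C. Inoculum adjusted to OD600 0.2, diluted 1:25. Cells preincubated 24 h at 37 °C with compound (100 µL of 200 µM solution). KAN then added: H37Rv at 2.5 and 1.25 µg/mL; K204 at 10, 5, 2.5, 1.25 µg/mL. Incubated 6 days, AlamarBlue added, colour read at 24 and 48 h. MIC = lowest KAN with no colour change. At least twice in duplicate.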

[22] = system: Mycobacterium tuberculosis; test: Potentiation of kanamycin-induced antibacterial activity against Mycobacterium tuberculosis K204 assessed as kanamycin MIC incubated for 1 day followed by kanamycin addition for 6 days and by Alamar blue assay; format: functional; conditions: K204, 168 h, time 7 day; how it was run: as §4
J774.A1 [23] = test: Cytotoxicity against mouse J774.A1 cells assessed as reduction in cell viability at 100 uM incubated for 24 hrs by resazurin assay; format: toxicity, cell-based; conditions: j774.a1, 24 h; how it was run: as §3
A549 [24] = test: Cytotoxicity against human A549 cells assessed as reduction in cell viability at 100 uM incubated for 24 hrs by resazurin assay; format: toxicity, cell-based; conditions: a549, 24 h; how it was run: as §3

In the case of `O=C(CCCN1CCC(O)(c2ccc(Cl)cc2)CC1)c1ccc(Cl)cc1` [CHLOROHALOPERIDOL], the IC50 (N-acetyltransferase Eis) is reported as 5.1 µM, the MIC [1] is reported as over 62.5 µM and the MIC [2] is reported as over 62.5 µM. For the same molecule, the MIC [3] was over 62.5 µM, the MIC (Mycobacterium avium [4]) was 62.5 µM (≈ 24.5 µg/mL) and the MIC [5] was 15.6 µM (≈ 6.12 µg/mL). For the same molecule, the “fold change (FC)” value [6] was 16, the “fold change (FC)” value [7] was 4 and the Activity [8] was “Active”. For the same molecule, the Activity [9] was “Active”, the Activity [10] was “Active” and the Activity [11] was “Active”. For the same molecule, the Activity [12] was “Active”, the Activity [13] was “Active” and the Activity [14] was “Active”. For the same molecule, the Activity (Mycobacterium avium [15]) was “Active”, the Activity (Mycobacterium avium [16]) was “Active” and the Activity (Mycobacterium avium [17]) was “Active”. The Activity [18] was “Active”, the Activity (HEK293) was “Non-Toxic” and the Activity (A549 [19]) was “Non-Toxic”. The Activity (J774.A1 [20]) was “Toxic”.

Molecule `COc1ccc(C(=O)CCCN2CCC(O)(c3ccc(Cl)cc3)CC2)cc1` has an IC50 (N-acetyltransferase Eis) of 40 µM, an MIC [21] of at most 1.25 µg/mL and an MIC [22] of over 10 µg/mL. It also gave an MIC [1] of over 62.5 µM, an MIC [2] of over 62.5 µM and an MIC [3] of over 62.5 µM. The MIC (Mycobacterium avium [4]) was over 62.5 µM, the MIC [5] was 62.5 µM (≈ 24.2 µg/mL) and the Activity (J774.A1 [23]) was “Toxic”. The Activity (A549 [24]) was 78%.
